Drawing on ChEMBL document CHEMBL1144065, “Synthesis of furanonaphthoquinones with hydroxyamino side chains” (J Nat Prod, 1999), this text covers IC12 and IC50 for 11 compounds.

Some results are limits rather than exact numbers.

Usually IC50 stands for the concentration at which inhibition is half-maximal.

The subject of assay [1] is Saccharomyces cerevisiae. The assay can be described thus: Growth inhibition of Yeast expressing rad52.top1 mutant by yeast bioassay. In kind it is functional. A digest of the protocol: (§1)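 Agar diffusion assay: 100 µL wells cut in an agar layer overlaid with the repair-deficient yeast strain (∆rad52, or ∆rad52∆top1). IC12 in µg/mL is the concentration giving a 12 mm inhibition zone around the well.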

Assay [2] relates to Saccharomyces cerevisiae. The assay can be described thus: Growth inhibition of Yeast expressing rad52 mutant by yeast bioassay. In kind it is functional. A digest of the protocol:
as §1

A short description of assay [3]: Cytotoxicity against rat H4IIE cells by XTT assay. In kind it is functional, cell-based. In a few lines: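 H4IIE rat hepatoma cells in culture; growth read out with the XTT protocol. IC50 in µM is the concentration giving 50% growth inhibition. Active compounds were run in two separate assays, and both values are reported.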
Background: Formazan colour is commonly taken as a measure of viable cells.

The next assay deals with Vero. As to the kind of experiment: Cytotoxicity against african green monkey Vero cells. It counts as cell-based. The settings on record: Chlorocebus sabaeus.

For the compound `O=Cc1cc2c(o1)C(=O)c1ccccc1C2=O`, the IC12 in the assay on Saccharomyces cerevisiae [1] was found to be 44 µg/mL; in the assay on Saccharomyces cerevisiae [2] it was 160 µg/mL. Also, the IC50 in assay [3] worked out at 2 µM.
For `COc1cc(OC)c2c(c1)C(=O)c1occc1C2=O`, the IC12 in the assay with Saccharomyces cerevisiae [1] was 125 µg/mL; with Saccharomyces cerevisiae [2] it was greater than 8000 µg/mL. The compound also had an IC50 in assay [3] of 5 µM.
For `CC(CO)(CO)NCc1cc2c(o1)C(=O)c1ccccc1C2=O`, in that order: 240 µg/mL, greater than 500 µg/mL and 2 µM.
Regarding `O=C1c2ccccc2C(=O)c2oc(CNCC(O)CO)cc21` (configuration not stated), the IC12 in the assay with Saccharomyces cerevisiae [1] is 220 µg/mL; in the assay with Saccharomyces cerevisiae [2] it was greater than 500 µg/mL. The same compound had an IC50 in assay [3] of 2 µM.
The matching figures for `O=C1c2ccccc2C(=O)c2occc21`: 17 µg/mL, 83 µg/mL and 5 µM.
The matching figures for `CC(C)(CO)NCc1cc2c(o1)C(=O)c1ccccc1C2=O`: 210 µg/mL, greater than 500 µg/mL and 4 µM.
The matching figures for `COc1cccc2c1C(=O)c1ccoc1C2=O`: 44 µg/mL, 152 µg/mL and 7 µM.
Take `CCC(CO)(CO)NCc1cc2c(o1)C(=O)c1ccccc1C2=O`: the IC12 in the assay with Saccharomyces cerevisiae [1] and with Saccharomyces cerevisiae [2] was greater than 500 µg/mL each time. The IC50 in assay [3] amounted to 5 µM.
In the case of `O=C1c2ccccc2C(=O)c2oc(CNC(CO)(CO)CO)cc21`, the figures for the IC12 with Saccharomyces cerevisiae [1] and with Saccharomyces cerevisiae [2] were greater than 250 µg/mL and greater than 500 µg/mL, respectively. Moreover, in assay [3], the IC50 was greater than 20 µM.
The matching figures for `COc1ccc2cn(C(C)(CO)CO)c3c2c1C(=O)c1ccoc1-3`: greater than 500 µg/mL, greater than 500 µg/mL and greater than 20 µM.
`CC(O)c1cc2c(o1)C(=O)c1ccccc1C2=O` (configuration not stated): the IC12 in the assay on Saccharomyces cerevisiae [2] worked out at 14 µg/mL. The same compound yielded an IC50 in the assay on Vero of 15.3 µM.
